Here are results for one molecule from ChEMBL document CHEMBL1177730, “Bivalent diketopiperazine-based tropomysin receptor kinase C (TrkC) antagonists” (J Med Chem, 2010).

Data set [1] concerns the target NT-3 growth factor receptor (Homo sapiens) (UniProt Q16288). The data set is described as follows: Binding affinity at human TrkC expressed in mouse NIH/3T3 cells by FACS analysis. The format is cell-based. The conditions noted are these: NIH3T3. In a few lines:
(§1)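 Stably transfected NIH-3T3 cells expressing the indicated receptor were incubated at 4 °C with biotin-tagged ligand (50 μM), then with fluorescein-avidin. After washing, cells were analysed by flow cytometry. Background mean channel fluorescence of NIH-IGF-1R cells was subtracted to give specific binding. Mean ± SEM, n = 3 independent experiments.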

Data set [2] relates to NIH3T3. The data set is described as follows: Cytotoxicity against mouse NIH/3T3 cells by MTT assay. The format is cell-based. On the technique in general: Formazan colour is commonly taken as a measure of viable cells.
Data set [3] concerns the target Insulin-like growth factor 1 receptor (Homo sapiens) (UniProt P08069). The data set is described as follows: Binding affinity to human IGF1R expressed in mouse NIH/3T3 cells by FACS analysis. The format is cell-based. The settings on record: NIH3T3.
For data set [4], the target named is High affinity nerve growth factor receptor (Homo sapiens) (UniProt P04629). Nature of the data set: Antagonist activity at human TrkA expressed in mouse NIH/3T3 cells assessed as decrease in NGF-induced tyrosin phosphorylation at 20 uM after 20 mins by Western blotting. The format is functional, cell-based. The settings on record: NIH3T3. On the technique in general: In western blotting, separated proteins are transferred to a membrane and probed.
Sequence of High affinity nerve growth factor receptor (Homo sapiens) (P04629 33-796 limits assumed): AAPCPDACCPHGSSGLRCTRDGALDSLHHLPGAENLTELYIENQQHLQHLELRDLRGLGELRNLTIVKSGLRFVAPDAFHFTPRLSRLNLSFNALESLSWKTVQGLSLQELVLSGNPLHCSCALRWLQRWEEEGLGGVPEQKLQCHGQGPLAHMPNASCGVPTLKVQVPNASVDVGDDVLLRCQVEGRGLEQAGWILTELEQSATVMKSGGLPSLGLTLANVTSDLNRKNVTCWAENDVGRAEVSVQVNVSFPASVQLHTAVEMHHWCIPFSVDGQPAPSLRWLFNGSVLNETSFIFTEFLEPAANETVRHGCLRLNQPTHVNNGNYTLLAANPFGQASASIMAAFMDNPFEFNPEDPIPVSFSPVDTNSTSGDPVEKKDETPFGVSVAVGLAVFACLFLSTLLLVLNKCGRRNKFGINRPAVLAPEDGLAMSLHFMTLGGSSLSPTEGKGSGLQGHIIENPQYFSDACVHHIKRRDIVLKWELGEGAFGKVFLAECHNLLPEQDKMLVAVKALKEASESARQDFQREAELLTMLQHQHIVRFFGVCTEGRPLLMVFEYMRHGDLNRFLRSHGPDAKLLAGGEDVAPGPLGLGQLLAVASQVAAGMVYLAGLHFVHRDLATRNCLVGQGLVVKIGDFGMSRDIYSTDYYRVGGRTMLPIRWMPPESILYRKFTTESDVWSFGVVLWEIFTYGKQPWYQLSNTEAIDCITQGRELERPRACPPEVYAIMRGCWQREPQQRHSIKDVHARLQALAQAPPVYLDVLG

Data set [5] addresses Insulin-like growth factor 1 receptor (Homo sapiens) (UniProt P08069). Nature of the data set: Antagonist activity at human IGF1R expressed in mouse NIH/3T3 cells assessed as inhibition of IGF-induced cytoprotection at 20 uM by MTT assay relative to IGF. The conditions noted are these: NIH3T3. The format is functional, cell-based. In outline: (§2)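 Survival of NIH-3T3 cells expressing TrkA, TrkC or IGF-1R was measured by MTT in serum-free medium. Medium held the matching growth factor (NGF for TrkA, NT-3 for TrkC, IGF-1 for IGF-1R) at optimal 10 nM or sub-optimal 0.2 nM, ± compound at 20 μM. Survival was expressed relative to optimal growth factor-mediated survival (100%); average ± sd.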

Data set [6] has the same target. Nature of the data set: Antagonist activity at human IGF1R expressed in mouse NIH/3T3 cells assessed as decrease in IGF-induced tyrosin phosphorylation at 20 uM after 20 mins by Western blotting. The format is functional, cell-based. The conditions noted are these: NIH3T3.
Data set [7] addresses NT-3 growth factor receptor (Homo sapiens) (UniProt Q16288). The data set is described as follows: Antagonist activity at human TrkC expressed in mouse NIH/3T3 cells assessed as decrease in NT3-induced TrkC-pTyr level at 20 uM after 20 mins by Western blotting. Also on record: scale not given: the % may be the effect or the level left. The conditions noted are these: NIH3T3. The format is functional, cell-based. In a few lines: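 NIH3T3-TrkC cells were exposed to NT-3 (2 nM) ± compound (20 μM) for 20 min. Detergent lysates were Western blotted with anti-pTyr mAb 4G10 and anti-phospho-MAPK, then re-blotted for actin to normalise loading. Bands were quantified by densitometry.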

For data set [8] the target is unchanged. Nature of the data set: Antagonist activity at human TrkC expressed in mouse NIH/3T3 cells assessed as inhibition of NT3-induced cytoprotection at 20 uM by MTT assay relative to NT3. The format is functional, cell-based. The settings on record: NIH3T3. In outline:
as §2

Data set [9] concerns the target High affinity nerve growth factor receptor (Homo sapiens) (UniProt P04629). Nature of the data set: Antagonist activity at human TrkA expressed in mouse NIH/3T3 assessed as inhibition of NGF-induced cytoprotection at 20 uM by MTT assay relative to NGF. The format is functional, cell-based. The conditions noted are these: NIH3T3. In outline:
as §2

Data set [10] addresses Tumor necrosis factor receptor superfamily member 16 (p75NTR, NGFR) (Homo sapiens) (UniProt P08138). Nature of the data set: Binding affinity to human p75 expressed in mouse NIH/3T3 cells by FACS analysis. The settings on record: NIH3T3.
Data set [11] has as its target High affinity nerve growth factor receptor (Homo sapiens) (UniProt P04629). The data set is described as follows: Binding affinity to human TrkA expressed in mouse NIH/3T3 cells by FACS analysis. The format is cell-based. The conditions noted are these: NIH3T3. In a few lines: as §1

In general, inhibition refers to how much of the control response was suppressed.

Calls of active or inactive are those of the source. The rule behind the calls is not given here.

Sequence of Insulin-like growth factor 1 receptor (Homo sapiens) (P08069 31-736 limits assumed): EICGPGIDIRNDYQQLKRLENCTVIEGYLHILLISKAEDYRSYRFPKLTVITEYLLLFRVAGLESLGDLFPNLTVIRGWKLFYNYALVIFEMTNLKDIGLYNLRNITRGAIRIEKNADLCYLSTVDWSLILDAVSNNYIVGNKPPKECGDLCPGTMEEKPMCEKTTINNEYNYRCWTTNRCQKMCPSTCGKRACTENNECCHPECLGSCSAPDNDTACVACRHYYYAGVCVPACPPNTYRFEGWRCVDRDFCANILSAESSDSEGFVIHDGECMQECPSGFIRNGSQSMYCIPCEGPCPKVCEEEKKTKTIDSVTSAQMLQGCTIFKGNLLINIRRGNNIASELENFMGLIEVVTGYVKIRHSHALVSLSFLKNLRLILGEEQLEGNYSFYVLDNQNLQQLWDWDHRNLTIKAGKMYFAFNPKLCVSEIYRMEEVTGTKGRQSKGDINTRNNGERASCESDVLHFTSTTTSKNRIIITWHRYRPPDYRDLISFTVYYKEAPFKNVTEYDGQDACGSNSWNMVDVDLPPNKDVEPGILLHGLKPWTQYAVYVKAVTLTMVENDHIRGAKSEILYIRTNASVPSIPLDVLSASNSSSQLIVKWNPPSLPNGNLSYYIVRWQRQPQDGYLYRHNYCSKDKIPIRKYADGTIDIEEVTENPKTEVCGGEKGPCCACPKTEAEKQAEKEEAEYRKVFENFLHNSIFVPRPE
Sequence of Insulin-like growth factor 1 receptor (Homo sapiens) (P08069 741-1367 limits assumed): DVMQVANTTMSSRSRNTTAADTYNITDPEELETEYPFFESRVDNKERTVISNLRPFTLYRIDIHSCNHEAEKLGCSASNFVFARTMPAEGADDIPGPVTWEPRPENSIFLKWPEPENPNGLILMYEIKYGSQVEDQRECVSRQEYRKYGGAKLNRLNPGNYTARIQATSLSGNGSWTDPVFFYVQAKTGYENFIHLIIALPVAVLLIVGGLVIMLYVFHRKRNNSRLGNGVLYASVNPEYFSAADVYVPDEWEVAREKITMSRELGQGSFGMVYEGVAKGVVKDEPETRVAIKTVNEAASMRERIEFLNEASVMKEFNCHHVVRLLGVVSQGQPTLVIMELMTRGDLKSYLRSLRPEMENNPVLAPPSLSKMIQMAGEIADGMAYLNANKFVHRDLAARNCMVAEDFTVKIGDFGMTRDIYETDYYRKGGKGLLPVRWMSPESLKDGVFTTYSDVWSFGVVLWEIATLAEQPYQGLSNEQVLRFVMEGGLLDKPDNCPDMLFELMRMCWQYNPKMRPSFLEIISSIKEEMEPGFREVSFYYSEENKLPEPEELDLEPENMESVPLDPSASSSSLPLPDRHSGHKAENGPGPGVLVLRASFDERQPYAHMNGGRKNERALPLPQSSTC
Sequence of NT-3 growth factor receptor (Homo sapiens) (Q16288 32-839 limits assumed): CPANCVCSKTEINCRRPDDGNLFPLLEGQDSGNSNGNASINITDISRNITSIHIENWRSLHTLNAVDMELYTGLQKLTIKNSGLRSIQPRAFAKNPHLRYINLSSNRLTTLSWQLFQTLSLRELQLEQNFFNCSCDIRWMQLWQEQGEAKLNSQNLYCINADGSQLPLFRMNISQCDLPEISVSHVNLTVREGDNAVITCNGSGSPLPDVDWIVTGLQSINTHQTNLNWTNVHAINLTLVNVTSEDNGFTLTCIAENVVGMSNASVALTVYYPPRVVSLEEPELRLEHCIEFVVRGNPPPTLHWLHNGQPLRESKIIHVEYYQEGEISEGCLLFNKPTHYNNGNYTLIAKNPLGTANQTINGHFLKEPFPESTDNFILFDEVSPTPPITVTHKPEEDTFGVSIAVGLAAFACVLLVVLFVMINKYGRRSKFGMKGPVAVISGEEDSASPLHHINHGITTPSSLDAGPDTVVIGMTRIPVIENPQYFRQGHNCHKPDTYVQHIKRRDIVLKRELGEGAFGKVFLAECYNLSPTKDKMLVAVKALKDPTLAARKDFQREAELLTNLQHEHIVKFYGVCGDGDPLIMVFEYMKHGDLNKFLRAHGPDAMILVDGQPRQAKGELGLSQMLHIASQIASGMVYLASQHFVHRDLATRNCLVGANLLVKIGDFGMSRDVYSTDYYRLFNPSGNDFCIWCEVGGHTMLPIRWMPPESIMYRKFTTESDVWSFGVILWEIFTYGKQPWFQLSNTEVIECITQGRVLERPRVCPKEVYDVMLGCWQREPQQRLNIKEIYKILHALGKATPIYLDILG
Sequence of Tumor necrosis factor receptor superfamily member 16 (p75NTR, NGFR) (Homo sapiens) (P08138 whole entry, looked up): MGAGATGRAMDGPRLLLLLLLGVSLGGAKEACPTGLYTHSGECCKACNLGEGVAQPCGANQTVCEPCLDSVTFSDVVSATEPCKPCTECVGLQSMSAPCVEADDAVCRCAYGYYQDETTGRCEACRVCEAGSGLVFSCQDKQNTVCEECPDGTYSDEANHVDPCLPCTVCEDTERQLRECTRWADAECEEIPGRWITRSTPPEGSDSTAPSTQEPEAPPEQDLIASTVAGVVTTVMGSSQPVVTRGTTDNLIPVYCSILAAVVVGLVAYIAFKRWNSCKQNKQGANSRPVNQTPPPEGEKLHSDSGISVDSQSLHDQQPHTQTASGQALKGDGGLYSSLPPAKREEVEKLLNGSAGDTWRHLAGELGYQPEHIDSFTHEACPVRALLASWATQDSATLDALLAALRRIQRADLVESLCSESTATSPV

On to `CN1C(=O)CN([C@@H](CCCCN)C(=O)NCCCCCCCCCCC(=O)N2CCN(c3nc(NCCCC[C@@H]4SC[C@@H]5NC(=O)N[C@@H]54)nc(N4CCN(C(=O)[C@H](CCCCN)N5CC(=O)N(C)[C@@H](CCC(=O)O)C5=O)CC4)n3)CC2)C(=O)[C@@H]1CCC(=O)O`, for which, in [1], the outcome was Active. Besides, the results for the Activity result in [2] and in data set [7] were “Non-toxic” and 40%, respectively. For the same molecule, the outcome in data set [3], in data set [4], in data set [6], in [10] and in data set [11] was inactive. The inhibition entry in data set [5] and in [9] was “inactive” each time. In addition, the inhibition in data set [8] is 30%.
